Data on 20 compounds can be found in ChEMBL document CHEMBL1140054, “Phosphate prodrugs derived from N-acetylglucosamine have enhanced chondroprotective activity in explant cultures and represent a new lead in antiosteoarthritis drug discovery” (J Med Chem, 2008).

Data set [1] in a line: Cytotoxicity against bovine chondrocytes at 1 mM after 96 hrs by MTT cell viability assay. The format is cell-based, Bos taurus. The conditions noted are these: cattle, 1000 µM. The gist of the method: (§1)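 Chondrocytes isolated from mature bovine (>18 months) metacarpophalangeal cartilage by 1 h 0.1% pronase then overnight 0.04% collagenase digestion at 37 °C. Cultured 96 h in serum-free DMEM with gentamicin and 1% HEPES, with or without compound (10-0.1 mM). MTT at final 1 mg/mL for 3 h; formazan dissolved in DMSO and OD read. Viability given as % of untreated cells; n experiments from different cows, in triplicate.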

Data set [2] can be described thus: Chondroprotective activity in bovine articular cartilage explant cultures assessed as reduction in IL1-induced glycosaminoglycan release at 0.1 mM after 96 hrs. In kind it is functional, Bos taurus. The procedure, abridged:
(§2)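 Full-depth articular cartilage explants (50-100 mg) from mature bovine metacarpophalangeal joints; equilibrated 48 h in DMEM with 10% FCS, gentamicin, 1% HEPES, then washed in serum-free medium. Cultured in triplicate in serum-free DMEM with or without compound (10-0.1 mM); 10 ng/mL recombinant human IL-1 added to half the wells. After 96 h, media sulfated GAG measured by DMMB dye binding (A525) against shark chondroitin sulfate C standard.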

Data set [3] in a line: Chondroprotective activity in bovine articular cartilage explant cultures assessed as reduction in IL1-induced glycosaminoglycan release at 0.1 mM after 96 hrs relative to control. In kind it is functional, Bos taurus. Also noted: scale not given: the % may be the effect or the level left. The procedure, abridged:
as §2

Data set [4] in a line: Cytotoxicity against bovine chondrocytes at 0.1 mM after 96 hrs by MTT cell viability assay. The following applies: cattle, 100 µM. The format is cell-based, Bos taurus. The procedure, abridged:
as §1

Data set [5] is described as follows: Cytotoxicity against bovine chondrocytes at 10 mM after 96 hrs by MTT cell viability assay. The following applies: cattle, 10000 µM. The format is cell-based, Bos taurus. The procedure, abridged:
as §1

The nature of data set [6]: Chondroprotective activity in bovine articular cartilage explant cultures assessed as reduction in IL1-induced glycosaminoglycan release at 10 mM after 96 hrs relative to control. The format is functional, Bos taurus. Also noted: scale not given: the % may be the effect or the level left. The procedure, abridged: as §2
Data set [7] in a line: Chondroprotective activity in bovine articular cartilage explant cultures assessed as reduction in IL1-induced glycosaminoglycan release at 10 mM after 96 hrs. In kind it is functional, Bos taurus. The gist of the method:
as §2

Data set [8] can be described thus: Chondroprotective activity in bovine articular cartilage explant cultures assessed as reduction in IL1-induced glycosaminoglycan release at 1 mM after 96 hrs. In kind it is functional, Bos taurus. The gist of the method: as §2
Data set [9] can be described thus: Chondroprotective activity in bovine articular cartilage explant cultures assessed as reduction in IL1-induced glycosaminoglycan release at 1 mM after 96 hrs relative to control. Also noted: scale not given: the % may be the effect or the level left. In kind it is functional, Bos taurus. The gist of the method:
as §2

As to `COC(=O)[C@H](C)NP(=O)(OC[C@H]1OC(O)[C@H](NC(C)=O)[C@@H](O)[C@@H]1O)Oc1ccc(OC)cc1` (some centres not stated), the Activity in [1] was determined as 37%; in data set [3], 15.8%; in data set [4], 97%. Also, the “fold change (FC)” value in [2] is 3.9.

`COc1ccc(OP(=O)(N[C@@H](Cc2ccccc2)C(=O)OCc2ccccc2)OC[C@H]2OC(O)[C@H](NC(C)=O)[C@@H](O)[C@@H]2O)cc1` (some centres not stated): the Activity in [5] stood at 49%; in [6], 2.3%. Further, in [7], the “fold change (FC)” value turned out to be 2.1.

For `COc1ccc(OP(=O)(N[C@H](C)C(=O)OCc2ccccc2)OC[C@H]2OC(O)[C@H](NC(C)=O)[C@@H](O)[C@@H]2O)cc1` (some centres not stated), the “fold change (FC)” value in data set [8] was 2.8; in data set [2] it was 3.4. The Activity worked out at 31% in data set [9], 66% in data set [1], 24.3% in data set [3] and 96% in data set [4].

`COc1ccc(OP(=O)(N[C@H](C(=O)OC(C)C)C(C)C)OC[C@H]2OC(O)[C@H](NC(C)=O)[C@@H](O)[C@@H]2O)cc1` (some centres not stated): the “fold change (FC)” value in [8] turned out to be 3.6; in data set [2], 3.2. In addition, the Activity came out at 12.1% in data set [9], 56% in data set [1], 14% in data set [3] and 93% in data set [4].

`CCCCOC(=O)[C@@H]1CCCN1P(=O)(OC[C@H]1OC(O)[C@H](NC(C)=O)[C@@H](O)[C@@H]1O)Oc1ccc(OC)cc1` (some centres not stated): the “fold change (FC)” value in [2] is 4.1. For the same compound, the Activity in [3] is listed as -17.5%; in [4], 98%.

For the compound `COc1ccc(OP(=O)(OC[C@H]2OC(O)[C@H](NC(C)=O)[C@@H](O)[C@@H]2O)N2CCC[C@H]2C(=O)OCc2ccccc2)cc1` (some centres not stated), the entries for the “fold change (FC)” value in data set [8], in data set [7] and in data set [2] were 4.1, 0.8 and 4, respectively. Further, the Activity is 63% in data set [5]; 65.6% in data set [6]; 2.2% in data set [9]; 85% in data set [1]; -21.9% in [3]; 78% in data set [4].

On to `CCOC(=O)[C@@H](NP(=O)(OC[C@H]1OC(O)[C@H](NC(C)=O)[C@@H](O)[C@@H]1O)Oc1ccc(OC)cc1)C(C)C` (some centres not stated), for which the “fold change (FC)” value in data set [2] was 4.4. Further, the Activity is -21.1% in data set [3] and 94% in [4].

As to `CC(=O)N[C@@H]1[C@@H](O)[C@H](O)[C@@H](CO)O[C@H]1O` [N-ACETYLGLUCOSAMINE], the “fold change (FC)” value in data set [8] was 4.5; in data set [7], 2.9; in data set [2], 4.3. Besides, the Activity in data set [5] is given as 61%; in data set [6], 9.3%; in data set [9], -1%; in data set [1] it was 70%; in data set [3], 5.4%; in [4] it was 107%.

Regarding `COc1ccc(OP(=O)(N[C@H](C(=O)OC2CCCCC2)C(C)C)OC[C@H]2OC(O)[C@H](NC(C)=O)[C@@H](O)[C@@H]2O)cc1` (some centres not stated), the Activity in data set [1] is 30%; in data set [3] it was -6.3%; in data set [4], 92%. In addition, the “fold change (FC)” value in data set [2] turned out to be 4.8.

In the case of `CC[C@H](C)[C@H](NP(=O)(OC[C@H]1OC(O)[C@H](NC(C)=O)[C@@H](O)[C@@H]1O)Oc1ccc(OC)cc1)C(=O)OCc1ccccc1` (some centres not stated), the “fold change (FC)” value in data set [8] is 1.2; in data set [7] it was 0.5; in [2] it was 3.9. Also, the Activity is 56% in [5]; 74.6% in data set [6]; 70.8% in data set [9]; 118% in data set [1]; 5.2% in [3]; 110% in data set [4].

For the compound `CCOC(=O)CNP(=O)(OC[C@H]1OC(O)[C@H](NC(C)=O)[C@@H](O)[C@@H]1O)Oc1ccc(OC)cc1` (some centres not stated), the results for the Activity in data set [1], in data set [3] and in [4] were 37%, -19.3% and 78%, respectively. Also, the “fold change (FC)” value in data set [2] amounted to 3.6.

As to `N[C@H]1C(O)O[C@H](CO)[C@@H](O)[C@@H]1O` (some centres not stated) [GLUCOSAMINE], the figures for the “fold change (FC)” value in data set [8], in data set [7] and in [2] were 4.7, 2 and 5.1, respectively. The Activity in data set [5] worked out at 56%; in data set [6] it was 19%; in data set [9] it was 3.4%; in [1], 88%; in data set [3], 0.8%; in [4], 106%.

On to `COc1ccc(OP(=O)(N[C@@H](CC(C)C)C(=O)OCc2ccccc2)OC[C@H]2OC(O)[C@H](NC(C)=O)[C@@H](O)[C@@H]2O)cc1` (some centres not stated), for which the “fold change (FC)” value is recorded as 2.6 in data set [8], 0.9 in [7] and 4.1 in data set [2]. Besides, the Activity in data set [5] was 39%; in [6], 64%; in [9], 44.7%; in data set [1], 20%; in data set [3], 12.2%; in data set [4], 87%.

As for `COc1ccc(OP(=O)(N[C@@H](C)C(=O)OCc2ccccc2)OC[C@H]2OC(O)[C@H](NC(C)=O)[C@@H](O)[C@@H]2O)cc1` (some centres not stated), the “fold change (FC)” value was 4.2 in data set [8], 2 in data set [7] and 4.6 in data set [2]. The Activity in data set [5] was 85%; in [6] it was 24.2%; in [9], 5.6%; in data set [1], 81%; in data set [3] it was -2.2%; in data set [4], 104%.

Turning to `COc1ccc(OP(=O)(NC(C)(C)C(=O)OCc2ccccc2)OC[C@H]2OC(O)[C@H](NC(C)=O)[C@@H](O)[C@@H]2O)cc1` (some centres not stated), the “fold change (FC)” value in data set [8] came to 4.2; in data set [2] it was 3.4. The Activity was -0.3% in data set [9], 95% in data set [1], -2.2% in data set [3] and 99% in [4].

As for `COc1ccc(OP(=O)(NCC(=O)OCc2ccccc2)OC[C@H]2OC(O)[C@H](NC(C)=O)[C@@H](O)[C@@H]2O)cc1` (some centres not stated), the “fold change (FC)” value in [8] worked out at 1.2; in data set [2], 4.2. Moreover, the Activity is on record as 73.6% in data set [9], 100% in [1], -12.2% in data set [3] and 99% in data set [4].

For `COc1ccc(OP(=O)(N[C@H](C(=O)OCc2ccccc2)C(C)C)OC[C@H]2OC(O)[C@H](NC(C)=O)[C@@H](O)[C@@H]2O)cc1` (some centres not stated), the results for the “fold change (FC)” value in data set [8], in data set [7] and in data set [2] were 0.9, 0.5 and 4, respectively. In addition, the Activity is on record as 40% in data set [5]; 85.3% in [6]; 77.6% in data set [9]; 100% in data set [1]; 2.5% in data set [3]; 104% in data set [4].

With `COc1ccc(OP(=O)(N[C@@H](CCSC)C(=O)OCc2ccccc2)OC[C@H]2OC(O)[C@H](NC(C)=O)[C@@H](O)[C@@H]2O)cc1` (some centres not stated), the figures for the “fold change (FC)” value in data set [8] and in [2] were 1.6 and 3.8, respectively. Also, the Activity amounted to 62.2% in data set [9], 49% in data set [1], 18% in [3] and 103% in data set [4].

Regarding `CCOC(=O)[C@H](C)NP(=O)(OC[C@H]1OC(O)[C@H](NC(C)=O)[C@@H](O)[C@@H]1O)Oc1ccc(OC)cc1` (some centres not stated), the Activity in [1] is 76%; in data set [3], -1.9%; in [4], 89%. Besides, in [2], the “fold change (FC)” value was 4.4.

Take `CCOC(=O)CN(C)P(=O)(OC[C@H]1OC(O)[C@H](NC(C)=O)[C@@H](O)[C@@H]1O)Oc1ccc(OC)cc1` (some centres not stated): the Activity in data set [1] is on record as 100%; in [3], -16.3%; in [4], 100%. For the same compound, the “fold change (FC)” value in [2] stood at 5.4.
